An excerpt weighted towards active compounds, which were near 1.8% of everything screened.
ABHD4 inh = ABHD4 (mouse) inhibition, primary FP screen | inhibition, % at 8.92 µM | hit rate 0.54% among 370,000 | purified mABHD4, FP-Rh probe fluorescence polarization;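 active means inhibition exceeding the mean over every tested compound plus 3 SD, cut at about 30% in these data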
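system = mouse ABHD4 enzyme, wild type | medium = HEPES pH 7.0, NaCl, Pluronic buffer | also added = FP-Rh probe | incubation = Enzyme–compound pre-incubation 45 min, then probe 60 min, both 25 °C | technique = fluorescence polarization, excitation 525 nm, emission 598 nm, BODIPY TMR filters | controls = S159A mutant high control, sample median low control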
SIAE inh = human SIAE inhibition, primary screen; hit rate 0.69% among 370,000; inhibition, % at 9.66 µM; AID 1053197; SIAE FP-Rh probe binding, fluorescence polarization; Q9HAT2;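 active means inhibition above a cutoff: mean of compounds within the control limits plus 3 SD of those, cut at about 17% in these data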
TCR-CD3 inh = human TCR-CD3 binding inhibition. hit rate 0.37% among 360,000. TAMRA-labeled TCR probe fluorescence, biochemical. inhibition, % at 9.4 µM;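 further: recombinant mutant TCR 2C K166C tagged with TAMRA read by polarization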
DDE Tn6 FP inh = DD(E)-Tn6 binding inhibition, primary FP screen. P02675. Fibrin DD(E) TRITC-Tn6 fluorescence polarization displacement. inhibition, % at 8.3 µM. hit rate 0.21% among 370,000. AID 720509;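 active means inhibition above a per-campaign cutoff: mean of compounds within control limits plus 3 SD, cut at about 15% in these data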
DDE Tn7 FP inh = DD(E)-Tn7 binding inhibition, primary FP screen; P02675; FP displacement of FITC-Tn7 peptide from fibrin DD(E); 0% = median of compound wells per plate; inhibition, % at 8.3 µM; hit rate 0.13% among 370,000;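 active means inhibition above the mean of compounds falling within the control limits plus 3 SD of them, cut at about 14% in these data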
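Assay system: human fibrin DD(E). Input: DD(E) 2 µM final. Medium: Tris buffer with calcium and detergent, pH 7.8. Compound dosing: single point at 8.3 µM. Timing: 10 min plus 3 h, room temperature. Technique: fluorescence polarization of the labelled Tn7 tracer. Read-out: percent inhibition. Replicates: singlicate testing.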
HTRA1 inhibitor = inhibitors of human serine peptidase HTRA1. Q92743. recombinant HTRA1, FP-rhodamine activity-based probe, fluorescence polarization. inhibition, % at 5.96 µM. hit rate 0.5% among 340,000. AID 504803; in the data active means inhibition above about 36%
Target sequence (Q92743 whole entry, looked up): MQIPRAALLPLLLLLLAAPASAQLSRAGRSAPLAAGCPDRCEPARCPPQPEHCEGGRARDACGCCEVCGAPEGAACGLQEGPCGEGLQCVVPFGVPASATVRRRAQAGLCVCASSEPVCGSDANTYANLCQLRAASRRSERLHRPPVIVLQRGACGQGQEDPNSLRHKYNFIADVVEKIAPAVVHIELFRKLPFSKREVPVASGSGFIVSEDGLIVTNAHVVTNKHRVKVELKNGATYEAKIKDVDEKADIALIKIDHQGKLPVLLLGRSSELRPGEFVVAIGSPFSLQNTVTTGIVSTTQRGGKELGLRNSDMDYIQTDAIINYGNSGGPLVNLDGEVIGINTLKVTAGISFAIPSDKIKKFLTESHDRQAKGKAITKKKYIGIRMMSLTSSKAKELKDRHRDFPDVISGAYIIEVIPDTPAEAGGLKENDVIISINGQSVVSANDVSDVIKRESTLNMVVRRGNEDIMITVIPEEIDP
BSA probe FL = counter-screen for TCR-CD3 interaction inhibitors: BSA probe | inhibition, % at 9.4 µM | TAMRA-labeled BSA probe fluorescence counterscreen | shares compounds with TCR-CD3 inh | hit rate 10% among 1,200; in the data active means inhibition above about 23%
TCR-CD3 inh conf = TCR-CD3 interaction inhibition, confirmation; shares compounds with TCR-CD3 inh; inhibition, % at 9.4 µM; hit rate 48% among 1,200; AID 652036; TAMRA-labeled TCR probe fluorescence binding assay
Tn6 DDE ctr = counter-screen hit for Tn6 peptide-fibrin DD(E) binding disruption. shares compounds with DDE Tn6 FP inh. TRITC-Tn6 fluorescence polarization displacement; 0% = median of compound wells, not DMSO. inhibition, % at 8.3 µM. hit rate 2% among 680;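 active means inhibition above the mean of test compounds lying between the control limits plus 3 SD of those, cut at about 14% in these data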
DDE Tn6 confirm = DD(E)-Tn6 binding inhibition, FP confirmation. hit rate 10% among 680. AID 720631. FP displacement of TRITC-Tn6 peptide from DD(E); 0% = per-plate median of test wells. inhibition, % at 8.3 µM. shares compounds with DDE Tn6 FP inh;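 active means inhibition above the mean of compounds lying within the control limits plus 3 SD, cut at about 16% in these data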
ABHD4 confirm = confirmation of mouse ABHD4 inhibitors; inhibition, % at 8.92 µM; hit rate 55% among 1,800; purified mABHD4, FP-Rh probe fluorescence polarization; shares compounds with ABHD4 inh; AID 720658;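 active means mean inhibition across replicates above the hit cutoff set in the primary screen, cut at about 30% in these data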
A number is an active result; . = inactive; / = no result given; + = active, no number. Unless noted, no stated cut-off is given here; in the data, active means inhibition above about 19%; inactive means the rest.

SMILES	ABHD4 inh	SIAE inh	TCR-CD3 inh	DDE Tn6 FP inh	DDE Tn7 FP inh	HTRA1 inhibitor	BSA probe FL	TCR-CD3 inh conf	Tn6 DDE ctr	DDE Tn6 confirm	others
C[C@@H]1CN([C@H](C)CO)C(=O)c2cc(NC(=O)Nc3ccc(C(F)(F)F)cc3)ccc2O[C@H]1CN(C)S(=O)(=O)c1cccs1	.	.	43.1	54.3	.	.	.	23.1	.	.
Cc1cc2cc(CNC(=O)c3ccco3)ccc2n1C	.	.	30.6	26.8	.	.	.	.	.	.
COc1cc(C(C(=O)NC(C)(C)C)N(C(=O)CNC(=O)c2cccs2)c2ccccc2)cc(OC)c1OC (stereo not drawn)	.	.	.	.	.	.	/	/	/	/
Brc1cc2c(cc1/C=N/Nc1nc3ccccc3s1)OCO2	.	.	.	.	.	.	/	/	/	/
O=C(NCCO)c1cc2ccccc2cc1O	.	.	.	.	.	.	/	/	/	/
CCN(CC)c1ccc2nc3ccc(N)cc3[n+](-c3ccccc3)c2c1	.	.	123.5	+	.	.	121.4	96.7	.	93.2
Cc1ccc(Cn2cc(CN(C(C)(C)C)S(=O)(=O)c3ccc(F)cc3Br)nn2)cc1	.	.	/	.	.	/	/	/	/	/
C=CCn1c(COc2ccc(C)cc2)nnc1SCc1ccc([N+](=O)[O-])cc1	.	.	/	.	.	/	/	/	/	/
COc1cc(C(=O)N/N=C/c2sc(N3CCOCC3)nc2-c2ccccc2)cc(OC)c1OC	.	.	.	.	.	.	/	/	/	/
O=C(N/N=C/c1ccncc1)c1cc([N+](=O)[O-])cc([N+](=O)[O-])c1O	31.8	.	38.1	.	.	.	.	48.3	/	/	ABHD4 confirm=36.0
CCN(CC)c1cccc(OCC(=O)N(C)CCC#N)c1	63.5	.	21.2	88.3	.	.	.	.	.	.	ABHD4 confirm=.
C#CCN1C(=O)[C@]2(OC[C@@H]3Cc4ccccc4[C@@H]3C=C2C)c2ccccc21	.	.	.	.	.	/	/	/	/	/
N#C/C(=C\c1cc(O)c(O)c(O)c1)C(N)=O	38.5	.	31.7	.	.	.	.	.	/	/	ABHD4 confirm=.
COCC(=O)N[C@H]1C[C@@H]2O[C@H](CO)CC[C@@H]2O[C@@H]1CCc1ccc(-c2ccccc2)cc1	.	.	/	.	.	/	/	/	/	/
O=C(CN1C(=O)C2(OCCCO2)c2ccccc21)NCc1ccc2ccccc2c1	.	.	/	.	.	/	/	/	/	/
CC(C)n1c2ccccc2c2cc([N+](=O)[O-])ccc21	.	.	.	.	.	.	/	/	/	/
CN(C)/C=C1\SC(=S)N(c2ccc(Br)cc2)C1=O	.	.	30.5	35.6	.	.	90.0	76.0	.	31.6
C[C@H](CO)N1C[C@H](C)[C@@H](CN(C)S(=O)(=O)c2cccs2)Oc2ccc(NC(=O)Nc3ccc(C(F)(F)F)cc3)cc2C1=O	.	.	27.6	51.4	.	.	.	19.3	.	.
C[C@H](CO)N1C[C@H](C)[C@@H](CN(C)S(=O)(=O)c2ccc(F)cc2)Oc2ccc(NC(=O)Nc3ccc(C(F)(F)F)cc3)cc2C1=O	.	.	22.3	41.5	.	.	.	41.8	.	.
CCN(CC)c1ccc(/C=c2\sc3nc4ccccc4n3c2=O)c(O)c1	.	.	28.1	17.9	.	.	28.0	20.5	.	.
C[C@@H]1CN([C@@H](C)CO)C(=O)Cc2cc(NC(=O)Nc3ccc(C(F)(F)F)cc3)ccc2O[C@@H]1CN(C)S(=O)(=O)c1ccc(Cl)cc1	.	.	48.0	32.2	.	.	.	25.8	.	.
CC(C)NC(=O)c1sc(=S)n2c1[nH]c(=O)c1ccc(C(=O)NCCc3ccc(Cl)cc3)cc12	.	.	.	.	.	.	/	/	/	/
Cc1onc(-c2ccccc2Cl)c1C(=O)NCc1ccc2c(c1)cc(C)n2C	29.8	.	34.1	21.7	.	.	.	.	.	.	ABHD4 confirm=.
O=C1NC(=S)S/C1=C\C=C\c1ccc([N+](=O)[O-])o1	41.6	.	31.7	.	.	.	.	28.7	/	/	ABHD4 confirm=.
COc1cc(/C=C\C(=O)NCc2ccc3c(c2)cc(C)n3C)cc(OC)c1OC	.	.	31.2	22.2	.	.	.	.	.	.
SMILES	ABHD4 inh	SIAE inh	TCR-CD3 inh	DDE Tn6 FP inh	DDE Tn7 FP inh	HTRA1 inhibitor	BSA probe FL	TCR-CD3 inh conf	Tn6 DDE ctr	DDE Tn6 confirm	others
CN(C(=O)c1cccc(NC(=O)Cc2ccc(NC(=O)C3CCN(C(=O)CCc4ccccc4)CC3)cc2)c1)C1CCCC1	.	.	.	.	.	/	/	/	/	/
COc1ccccc1NS(=O)(=O)c1cccc(NC(=O)Nc2cccc(Cl)c2)c1	.	.	36.0	43.4	.	.	.	.	.	16.7
CCOc1ccc(CC(=O)NCc2ccc3c(c2)cc(C)n3C)cc1	.	.	30.9	44.9	.	.	.	.	.	.
O=C1C=CC(=O)c2c(O)c(N3CCN(CCO)CC3)c(Cl)c(O)c21	35.2	.	62.8	39.8	.	.	.	38.8	.	.	ABHD4 confirm=78.6
Cc1ccc(-c2cc(-c3nnc(SCC(=O)N4c5ccccc5Sc5ccccc54)n3N)[nH]n2)cc1	.	.	/	.	.	/	/	/	/	/
Nn1c(SCC(=O)N2c3ccccc3Sc3ccc(Cl)cc32)nnc1-c1n[nH]c2c1CCC2	.	.	/	.	.	/	/	/	/	/
COC(=O)C1=C(C)N(Cc2ccccc2C(F)(F)F)C(=NCc2ccccc2)NC1c1cccc(F)c1 (stereo not drawn)	.	.	.	.	.	/	/	/	/	/
O=C(COC(=O)c1c2c(nc3ccccc13)/C(=C/c1ccco1)CC2)NC1CCCC1	50.8	26.9	22.7	.	.	59.9	.	.	/	/	ABHD4 confirm=.
O=[N+]([O-])c1ccc(O)c(/C=N/NC(=S)Nc2ccc(Cl)cc2Cl)c1	34.6	.	22.9	.	.	.	.	32.5	/	/	ABHD4 confirm=.
COc1ccc(-c2cccc3[nH]c4c(c23)CCN2C(=O)[C@H]3[C@H](C)ON(C)[C@H]3C[C@@H]42)cc1	.	.	.	.	.	/	/	/	/	/
COC(=O)c1ccc2c(C(C)c3ccccc3O)c[nH]c2c1 (stereo not drawn)	.	.	/	.	.	/	/	/	/	/

Screening data from PubChem BioAssay.
